E-sel inducer: E-selectin induction on HUVECs. P16581. HUVEC E-selectin immunofluorescence imaging; normalized: neutral wells 0, TNF-alpha wells 100. activation, % at 7.58 µM. actives 0.37% (n = 260,000);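 active means mean E-selectin-positive cell signal at least 10% of the positive control, reached in at least 60% of replicates, without over 20% cell loss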
Target sequence (P16581 whole entry, looked up): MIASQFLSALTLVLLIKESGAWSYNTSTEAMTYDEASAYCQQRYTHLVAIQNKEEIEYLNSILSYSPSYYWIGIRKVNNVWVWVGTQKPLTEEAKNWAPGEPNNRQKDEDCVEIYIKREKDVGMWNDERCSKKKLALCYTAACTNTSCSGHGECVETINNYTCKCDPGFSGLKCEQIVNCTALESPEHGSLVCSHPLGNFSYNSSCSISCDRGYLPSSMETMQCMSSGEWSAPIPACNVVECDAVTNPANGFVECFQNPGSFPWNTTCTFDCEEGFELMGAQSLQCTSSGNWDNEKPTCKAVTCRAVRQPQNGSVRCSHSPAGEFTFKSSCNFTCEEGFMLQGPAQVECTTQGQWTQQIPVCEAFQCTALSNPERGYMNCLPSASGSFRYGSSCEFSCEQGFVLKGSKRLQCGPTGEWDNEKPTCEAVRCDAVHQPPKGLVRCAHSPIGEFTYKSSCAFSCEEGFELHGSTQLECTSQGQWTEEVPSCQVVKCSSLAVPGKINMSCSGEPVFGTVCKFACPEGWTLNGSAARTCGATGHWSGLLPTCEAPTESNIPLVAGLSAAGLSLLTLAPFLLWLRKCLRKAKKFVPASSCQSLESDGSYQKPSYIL
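Assay system: HUVEC primary endothelial cells. Input: 3,000 HUVEC seeded per well. Doses: one compound dose added by pin transfer. Read-out basis: % PE-positive cells. Benchmarks: TNF-alpha high, DMSO low. Detection: immunofluorescence imaging. Buffer or medium: EGM-2, gelatin.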
* marks the source's active call; other numbers are inactive results. Many of the other results were omitted from the sample, so hits are more common in it than they were.

SMILES	E-sel inducer
CCOC(=O)c1ccc(NC(=O)c2cc(C)nn2-c2ccccc2)cc1	4
C[C@@H]1CN([C@@H](C)CO)C(=O)c2cc(NC(=O)Nc3ccc(C(F)(F)F)cc3)ccc2O[C@@H]1CN(C)Cc1ccc(Oc2ccccc2)cc1	100*
Cc1ccccc1CN1CCN(c2ccc(S(=O)(=O)N3CCCC3)cn2)CC1	0
C[C@H]1CN([C@@H](C)CO)C(=O)CCCn2nncc2CO[C@H]1CN(C)Cc1ccc(C(F)(F)F)cc1	0
CCCC(=O)N1CCC2(CC1)CN(S(C)(=O)=O)[C@@H](CO)c1c2c2ccc(OC)cc2n1C	0
C[C@H](CO)N1C[C@H](C)[C@@H](CN(C)C(=O)NC2CCCCC2)Oc2ccc(NC(=O)C3CCCCC3)cc2CC1=O	-5
O=C([C@@H]1[C@@H](CO)[C@@H]2Cn3c(ccc(-c4ccc(F)cc4)c3=O)[C@@H]2N1Cc1cocn1)N1CCCCC1	0
C[C@@H]1CN([C@@H](C)CO)C(=O)c2cc(-c3ccc(C#N)cc3)cnc2O[C@@H]1CN(C)CC1CC1	0
C[C@@H]1CN([C@H](C)CO)C(=O)Cc2cc(NS(=O)(=O)c3ccc(Cl)cc3)ccc2O[C@@H]1CN(C)S(=O)(=O)c1ccc(F)cc1	-1
COc1ccc(CN(C)C[C@H]2Oc3c(NC(=O)Nc4ccc(OC)cc4)cccc3C(=O)N([C@@H](C)CO)C[C@H]2C)cc1	1
COc1ccc(-c2ccc3c(c2)[C@H]2[C@H](CCN2S(=O)(=O)c2ccccc2C)[C@H](CO)N3C)cc1	0
C[C@H](CO)N1C[C@H](C)[C@H](CN(C)C(=O)Nc2ccc3c(c2)OCO3)Oc2ccc(NC(=O)CCCCCC(=O)Nc3ccccc3N)cc2CC1=O	392*
Cc1cc(C)nc(NN=C2CCCC2)n1	1
O=C1S/C(=C\c2cccs2)C(=O)N1c1ccc(O)cc1	0
COc1ccc(NC(=O)N2CC[C@@H]3[C@@H](CO)N(C)c4ccc(-c5cccc(C(=O)N(C)C)c5)cc4[C@@H]32)cc1	1
Cc1ccccc1C(=O)N1CCC(C(=O)NN2C(=O)NC3(CCCCC3)C2=O)CC1	264*
Cc1noc(C)c1NC(=O)Nc1cccc2c1O[C@H](CN(C)Cc1ccccc1)[C@@H](C)CN([C@@H](C)CO)C2=O	2
O=C(Cc1cccnc1)N[C@H]1CC[C@H](CCNS(=O)(=O)c2ccccc2Cl)O[C@H]1CO	0
CNC[C@@H]1Oc2ccc(NC(=O)NC3CCCCC3)cc2C(=O)N([C@@H](C)CO)C[C@H]1C	0
CCN(C(=O)COC(=O)/C=C/c1ccco1)C1CCCCC1	111*
CC(C)NC(=O)N(C)C[C@H]1Oc2cc(-c3ccncc3)ccc2S(=O)(=O)N([C@@H](C)CO)C[C@H]1C	11
COCCNC(=O)C[C@H]1CC[C@H]2[C@H](COc3ccc(NC(C)=O)cc3C(=O)N2C)O1	0
C[C@H]1CN([C@@H](C)CO)C(=O)c2cc(C#CC3(O)CCCC3)cnc2O[C@@H]1CN(C)Cc1ccccc1	0
COc1ccc(NC(=O)CN(C)C(=O)c2ccc(N3CCCCCC3)c([N+](=O)[O-])c2)cc1	0
COc1ccc(S(=O)(=O)Nc2ccc3c(c2)C(=O)N([C@@H](C)CO)C[C@@H](C)[C@@H](CN(C)C(=O)Nc2cccc4ccccc24)OCCCC[C@H](C)O3)cc1	0
SMILES	E-sel inducer
C[C@H](CO)N1C[C@H](C)[C@@H](CN(C)Cc2ccc(Oc3ccccc3)cc2)Oc2ccc(NC(=O)Nc3ccc(C(F)(F)F)cc3)cc2CC1=O	36*
CC(C)NC(=O)Nc1ccc2c(c1)C(=O)N([C@@H](C)CO)C[C@H](C)[C@H](CN(C)Cc1ccc(C(F)(F)F)cc1)O2	51*
C[C@H](CO)N1C[C@H](C)[C@H](CN(C)S(=O)(=O)c2cccs2)Oc2c(NS(=O)(=O)c3ccccc3)cccc2C1=O	0
COc1ccc(-c2nc(N)nc(C(F)(F)F)c2-c2ccccc2OC)c(O)c1	0
C[C@H](CO)N1C[C@H](C)[C@@H](CN(C)Cc2ccccc2F)Oc2cc(C3=CCCC3)ccc2S1(=O)=O	0
Cc1nc2ccc(NC(=O)NC(=O)c3c(Cl)cccc3Cl)cc2o1	64*
Cc1cc(C)cc(NC(=O)Nc2ccc3c(c2)C(=O)N(C)[C@H]2CC[C@@H](CC(=O)O)O[C@H]2CO3)c1	1
COc1ccc(NC(=O)Nc2cccc3c2O[C@@H](CN(C)Cc2ccccc2)[C@@H](C)CN([C@@H](C)CO)C3=O)cc1	0
COc1ccccc1CC(Cc1nc2ccccc2[nH]1)c1nc2ccccc2[nH]1 (configuration not stated)	176*
COc1ccc(NS(=O)(=O)c2ccc3c(c2)CCO3)cc1	-3
Cc1cc(C(=O)Nc2ccc(C)c(C)c2)n(-c2ccccc2)n1	53*
COc1ccc(C(=O)Nc2ccc3c(c2)OCCO3)cc1[N+](=O)[O-]	46*
CC(C)N(CCC#N)C(=O)Nc1ccc2c(c1)CCO2	74*
C=C(C)COc1ccc(-c2nc(N)ncc2-c2ccc(Cl)cc2)c(O)c1	0
COc1ccc(C(=O)Nc2ccc3[nH]ncc3c2)cc1	0
COc1ccc(-c2cnc3c(c2)C(=O)N([C@H](C)CO)C[C@H](C)[C@H](CN(C)C(=O)Nc2ccc(F)cc2)O3)cc1	-1
CC(C)NC(=O)Nc1ccc2c(c1)C(=O)N([C@H](C)CO)C[C@@H](C)[C@@H](CN(C)Cc1ccc(C(F)(F)F)cc1)O2	-20
CCc1c(O)nc(SCC(=O)Nc2nc3ccccc3s2)n(-c2ccc(C)cc2)c1=O	0
CCCC(=O)Nc1ccc2c(c1)OC[C@H](C)N(C(=O)c1ccncc1)C[C@H](C)[C@@H](OC)CN(C)C2=O	0
CCCNC(=O)C[C@@H]1CC[C@@H]2[C@H](COC[C@H](O)CN2C(=O)c2ccccn2)O1	0
C[C@H](CO)N1C[C@H](C)[C@@H](CN(C)C(=O)c2cccc(F)c2)Oc2ncc(-c3ccccc3)cc2C1=O	0
C[C@H]1CN([C@@H](C)CO)C(=O)Cc2cc(NS(=O)(=O)c3ccc(Cl)cc3)ccc2O[C@@H]1CN(C)S(=O)(=O)c1ccc(F)cc1	0
Cc1nc2ccccc2c(=O)n1/N=C/c1ccc(C(C)C)cc1	0
O=C(N/N=C\C=C\c1ccc([N+](=O)[O-])o1)c1cccs1	0
O=C(COC(=O)c1cccc(-n2cnnn2)c1)c1ccc(F)cc1	2
Cc1ccc(NC(=S)Nc2cc(-c3ccccc3)[nH]n2)cc1Cl	12
COc1ccc(C(=O)Nc2ccc(C(=O)N3CCCC3)cc2)cc1[N+](=O)[O-]	0
C[C@H](CO)N1C[C@H](C)[C@H](CN(C)C(=O)c2ccccn2)Oc2ncc(C3=CCCC3)cc2C1=O	0

High-throughput results from PubChem BioAssay.
